In ChEMBL document CHEMBL3102784, “Salicylanilide diethyl phosphates: synthesis, antimicrobial activity and cytotoxicity” (Bioorg Med Chem, 2014):
pIC50: −log10 of the molar value. ≈ marks a conversion by molar mass, not a printed value. Calls of active or inactive are those of the source. No cut-off for these calls is given here.

Experiments:
Candida tropicalis = test: Antifungal activity against Candida tropicalis 156 at 500 micromol/L after 24 to 48 hrs by broth microdilution method; assay type: functional, organism-based
Summary of the method: (§1)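 Broth microdilution in RPMI 1640 with glutamine, fluconazole as reference. For yeasts, MIC is ≥80% growth reduction (IC80) versus control. For filamentous fungi, the value is expressed as IC50. Readings at 24 and 48 h.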

[1] = test system: Staphylococcus epidermidis; test: Antibacterial activity against Staphylococcus epidermidis H 6966/08 after 48 hrs by broth microdilution method; assay type: functional; details: H 6966/08, 48 h
Summary of the method: (§2)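 Broth microdilution in Mueller–Hinton broth, compounds dissolved in DMSO, tested over a dilution series from 500 downward. MIC taken as ≥95% growth reduction (IC95) versus drug-free control. Benzylpenicillin comparator. Readings at 24 and 48 h.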

Candida albicans [2] = test: Antifungal activity against Candida albicans ATCC 44859 after 24 hrs by broth microdilution method; assay type: functional; details: ATCC 44859, 24 h; summary of the method: as §1
Nakaseomyces glabratus = test: Antifungal activity against Candida glabrata 20/I at 500 micromol/L after 24 to 48 hrs by broth microdilution method; assay type: functional, organism-based; summary of the method: as §1
Aspergillus fumigatus [3] = test: Antifungal activity against Aspergillus fumigatus 231 after 24 hrs by broth microdilution method; assay type: functional; details: Aspergillus fumigatus, 231, 24 h; summary of the method: as §1
Candida albicans [4] = test: Antifungal activity against Candida albicans ATCC 44859 after 48 hrs by broth microdilution method; assay type: functional; details: ATCC 44859, 48 h; summary of the method: as §1
Staphylococcus aureus [5] = test: Antibacterial activity against Staphylococcus aureus CCM 4516/08 after 48 hrs by broth microdilution method; assay type: functional; details: CCM 4516/08, 48 h; summary of the method: as §2
Trichosporon asahii [6] = test: Antifungal activity against Trichosporon asahii 1188 after 24 hrs by broth microdilution method; assay type: functional; details: Trichosporon asahii, 1188, 24 h; summary of the method: as §1
Staphylococcus aureus [7] = test: Antibacterial activity against Staphylococcus aureus CCM 4516/08 after 24 hrs by broth microdilution method; assay type: functional; details: CCM 4516/08, 24 h; summary of the method: as §2
Pseudomonas aeruginosa = test: Antibacterial activity against Pseudomonas aeruginosa CCM 1961 at 500 micromol/L after 24 to 48 hrs by broth microdilution method; assay type: functional, organism-based; summary of the method: as §2
Mycobacterium kansasii [8] = test: Antimycobacterial activity against Mycobacterium kansasii My 235/80 after 7 days; assay type: functional; details: My 235/80, 168 h
Summary of the method: (§3)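 Micromethod MIC in Šula's semisynthetic medium at 37 °C. Compounds added in DMSO at 1000 down to 0.032 µmol/L. Isoniazid standard in sterile water at 0.5–250 µmol/L. Inocula: H37Rv 10^3, M. avium 10^5, M. kansasii 10^4. Read at 14 and 21 d, plus 7 d for M. kansasii.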

Staphylococcus aureus [9] = test: Antibacterial activity against methicillin-resistant Staphylococcus aureus H 5996/08 after 48 hrs by broth microdilution method; assay type: functional; details: H 5996/08, 48 h; summary of the method: as §2
Pichia kudriavzevii [10] = test: Antifungal activity against Candida krusei E28 after 48 hrs by broth microdilution method; assay type: functional; details: E28, 48 h; summary of the method: as §1
Klebsiella pneumoniae [11] = test: Antibacterial activity against ESBL-positive Klebsiella pneumoniae J 14368/08 at 500 micromol/L after 24 to 48 hrs by broth microdilution method; assay type: functional, organism-based; summary of the method: as §2
[12] = test system: Staphylococcus epidermidis; test: Antibacterial activity against Staphylococcus epidermidis H 6966/08 after 24 hrs by broth microdilution method; assay type: functional; details: H 6966/08, 24 h; summary of the method: as §2
Trichosporon asahii [13] = test: Antifungal activity against Trichosporon asahii 1188 after 48 hrs by broth microdilution method; assay type: functional; details: Trichosporon asahii, 1188, 48 h; summary of the method: as §1
Lichtheimia corymbifera [14] = test: Antifungal activity against Absidia corymbifera 272 after 48 hrs by broth microdilution method; assay type: functional; details: Lichtheimia corymbifera, 272, 48 h; summary of the method: as §1
HepG2 = test: Cytotoxicity against human HepG2 cells after 24 hrs by CellTiter assay; assay type: cell-based; details: HepG2, 24 h
Summary of the method: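 HepG2 cells (passage 27–33) in MEM with 10% FBS, L-glutamine and NEAA, seeded at 1×10^4 per well. Treated next day with compounds at 0.1–100 µM (or 0.1–25 µmol/L), triplicates, <1% DMSO, for 24 h at 37 °C, 5% CO2. MTS reagent added for 2 h, absorbance read at 490 nm. IC50 taken against untreated (100%) and 10% DMSO (0%) controls.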

Staphylococcus aureus [15] = test: Antibacterial activity against methicillin-resistant Staphylococcus aureus H 5996/08 after 24 hrs by broth microdilution method; assay type: functional; details: H 5996/08, 24 h; summary of the method: as §2
Mycobacterium avium [16] = test: Antimycobacterial activity against isoniazid, rifampicin, ethambutol and ofloxacin-resistant Mycobacterium avium My 330/88 after 21 days; assay type: functional; details: My 330/88, 504 h; summary of the method: as §3
[17] = test system: Trichophyton mentagrophytes; test: Antifungal activity against Trichophyton mentagrophytes 445 after 72 hrs by broth microdilution method; assay type: functional; details: Trichophyton mentagrophytes, 445, 72 h
Summary of the method: (§4)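 Filamentous dermatophyte tested by broth microdilution in RPMI 1640 with glutamine, fluconazole as reference. Value expressed as IC50 relative to growth control. Read at 72 and 120 h.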

Mycobacterium kansasii [18] = test: Antimycobacterial activity against Mycobacterium kansasii 6509/96 after 21 days; assay type: functional; details: 6509/96, 504 h; summary of the method: as §3
Mycobacterium kansasii [19] = test: Antimycobacterial activity against Mycobacterium kansasii My 235/80 after 14 days; assay type: functional; details: My 235/80, 336 h; summary of the method: as §3
Enterococcus sp. = test: Antibacterial activity against Enterococcus sp. J 14365/08 at 500 micromol/L after 24 to 48 hrs by broth microdilution method; assay type: functional, organism-based; summary of the method: as §2
Aspergillus fumigatus [20] = test: Antifungal activity against Aspergillus fumigatus 231 after 48 hrs by broth microdilution method; assay type: functional; details: Aspergillus fumigatus, 231, 48 h; summary of the method: as §1
Pichia kudriavzevii [21] = test: Antifungal activity against Candida krusei E28 after 24 hrs by broth microdilution method; assay type: functional; details: E28, 24 h; summary of the method: as §1
Lichtheimia corymbifera [22] = test: Antifungal activity against Absidia corymbifera 272 after 24 hrs by broth microdilution method; assay type: functional; details: Lichtheimia corymbifera, 272, 24 h; summary of the method: as §1
Escherichia coli = test: Antibacterial activity against Escherichia coli CCM 4517 at 500 micromol/L after 24 to 48 hrs by broth microdilution method; assay type: functional, organism-based; summary of the method: as §2
[23] = test system: Mycobacterium tuberculosis; test: Antimycobacterial activity against Mycobacterium tuberculosis H37Rv My 331/88 after 21 days; assay type: functional; details: H37Rv My 331/88, 504 h; summary of the method: as §3
[24] = test system: Trichophyton mentagrophytes; test: Antifungal activity against Trichophyton mentagrophytes 445 after 120 hrs by broth microdilution method; assay type: functional; details: Trichophyton mentagrophytes, 445, 120 h; summary of the method: as §4
Mycobacterium avium [25] = test: Antimycobacterial activity against isoniazid, rifampicin, ethambutol and ofloxacin-resistant Mycobacterium avium My 330/88 after 14 days; assay type: functional; details: My 330/88, 336 h; summary of the method: as §3
Mycobacterium kansasii [26] = test: Antimycobacterial activity against Mycobacterium kansasii 6509/96 after 7 days; assay type: functional; details: 6509/96, 168 h; summary of the method: as §3
[27] = test system: Mycobacterium tuberculosis; test: Antimycobacterial activity against Mycobacterium tuberculosis H37Rv My 331/88 after 14 days; assay type: functional; details: H37Rv My 331/88, 336 h; summary of the method: as §3
Mycobacterium kansasii [28] = test: Antimycobacterial activity against Mycobacterium kansasii 6509/96 after 14 days; assay type: functional; details: 6509/96, 336 h; summary of the method: as §3
Mycobacterium kansasii [29] = test: Antimycobacterial activity against Mycobacterium kansasii My 235/80 after 21 days; assay type: functional; details: My 235/80, 504 h; summary of the method: as §3
Klebsiella pneumoniae [30] = test: Antibacterial activity against Klebsiella pneumoniae D 11750/08 at 500 micromol/L after 24 to 48 hrs by broth microdilution method; assay type: functional, organism-based; summary of the method: as §2

Row | Compound | MIC95 [1] | MIC80 (Candida albicans [2]) | MIC50 (Aspergillus fumigatus [3]) | MIC80 (Candida albicans [4]) | MIC95 (Staphylococcus aureus [5]) | MIC80 (Trichosporon asahii [6]) | MIC95 (Staphylococcus aureus [7]) | MIC (Mycobacterium kansasii [8]) | MIC95 (Staphylococcus aureus [9]) | MIC80 (Pichia kudriavzevii [10]) | MIC95 [12] | MIC (Mycobacterium avium [16]) | MIC (Mycobacterium kansasii [18]) | MIC (Mycobacterium kansasii [19]) | MIC [23] | MIC (Mycobacterium avium [25]) | MIC (Mycobacterium kansasii [26]) | MIC [27] | MIC (Mycobacterium kansasii [28]) | MIC (Mycobacterium kansasii [29]) | other results
1 | CCOP(=O)(OCC)Oc1ccc(Cl)cc1C(=O)Nc1cccc(C(F)(F)F)c1 | > 500 µM | > 500 µM | > 500 µM | > 500 µM | > 500 µM | > 500 µM | > 500 µM | 8 µM (≈ 3.61 µg/mL) | 500 µM (≈ 226 µg/mL) | > 500 µM | 250 µM (≈ 113 µg/mL) | 16 µM (≈ 7.23 µg/mL) | 8 µM (≈ 3.61 µg/mL) | 8 µM (≈ 3.61 µg/mL) | 2 µM (≈ 0.904 µg/mL) | 16 µM (≈ 7.23 µg/mL) | 8 µM (≈ 3.61 µg/mL) | 2 µM (≈ 0.904 µg/mL) | 8 µM (≈ 3.61 µg/mL) | 8 µM (≈ 3.61 µg/mL) | Activity (Candida tropicalis): inactive; Activity (Nakaseomyces glabratus): inactive; Activity (Pseudomonas aeruginosa): inactive; Activity (Klebsiella pneumoniae [11]): inactive; MIC80 (Trichosporon asahii [13]): > 500 µM; MIC50 (Lichtheimia corymbifera [14]): > 500 µM; pIC50 (HepG2): 5.25; MIC95 (Staphylococcus aureus [15]): 500 µM (≈ 226 µg/mL); MIC50 [17]: > 500 µM; Activity (Enterococcus sp.): inactive; MIC50 (Aspergillus fumigatus [20]): > 500 µM; MIC80 (Pichia kudriavzevii [21]): > 500 µM; MIC50 (Lichtheimia corymbifera [22]): > 500 µM; Activity (Escherichia coli): inactive; MIC50 [24]: > 500 µM; Activity (Klebsiella pneumoniae [30]): inactive
2 | NNC(=O)c1ccncc1 [ISONIAZID] |  |  |  |  |  |  |  | > 250 µM |  |  |  | > 250 µM | 4 µM (≈ 0.549 µg/mL) | > 250 µM | 1 µM (≈ 0.137 µg/mL) | 250 µM (≈ 34.3 µg/mL) | 2 µM (≈ 0.274 µg/mL) | 0.5 µM (≈ 0.0686 µg/mL) | 4 µM (≈ 0.549 µg/mL) | > 250 µM | 
3 | Nc1ccc(C(=O)O)c(O)c1 [AMINOSALICYLIC ACID] |  |  |  |  |  |  |  | 125 µM (≈ 19.1 µg/mL) |  |  |  | 125 µM (≈ 19.1 µg/mL) | 500 µM (≈ 76.6 µg/mL) | 1000 µM (≈ 153 µg/mL) | 62.5 µM (≈ 9.57 µg/mL) | 32 µM (≈ 4.9 µg/mL) | 32 µM (≈ 4.9 µg/mL) | 62.5 µM (≈ 9.57 µg/mL) | 125 µM (≈ 19.1 µg/mL) | > 1000 µM | 
4 | OC(Cn1cncn1)(Cn1cncn1)c1ccc(F)cc1F [FLUCONAZOLE] |  | 1 µM (≈ 0.306 µg/mL) | > 50 µM | 2 µM (≈ 0.613 µg/mL) |  | 4 µM (≈ 1.23 µg/mL) |  |  |  | > 50 µM |  |  |  |  |  |  |  |  |  |  | MIC80 (Trichosporon asahii [13]): 9 µM (≈ 2.76 µg/mL); MIC50 (Lichtheimia corymbifera [14]): > 50 µM; MIC50 [17]: 17 µM (≈ 5.21 µg/mL); MIC50 (Aspergillus fumigatus [20]): > 50 µM; MIC80 (Pichia kudriavzevii [21]): > 50 µM; MIC50 (Lichtheimia corymbifera [22]): > 50 µM; MIC50 [24]: 26 µM (≈ 7.96 µg/mL)
5 | CC1(C)S[C@@H]2[C@H](NC(=O)Cc3ccccc3)C(=O)N2[C@H]1C(=O)O [PENICILLIN G] | 250 µM (≈ 83.6 µg/mL) |  |  |  | 0.98 µM (≈ 0.328 µg/mL) |  | 0.98 µM (≈ 0.328 µg/mL) |  | 125 µM (≈ 41.8 µg/mL) |  | 250 µM (≈ 83.6 µg/mL) |  |  |  |  |  |  |  |  |  | MIC95 (Staphylococcus aureus [15]): 62.5 µM (≈ 20.9 µg/mL)
